pIC50: −log10 of the molar value. Active and inactive are the calls of the source. The rule behind the calls is not given here.
Columns and labels:
HepG2 = assay: Cytotoxicity against human HepG2 cells after 72 hrs by MTT assay; assay type: functional, cell-based; conditions: HepG2, 72 h
Procedure, shortened: (§1)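 MTT assay. Cells were plated and grown 24 h at 37 °C, 5% CO2, then exposed to compound in medium with 0.1% DMSO for 72 h. MTT (5 mg/mL in PBS) was added for 4 h and absorbance read at 490 nm. IC50 was taken from dose-response curves; at least three independent experiments.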

SMMC-7721 = assay: Cytotoxicity against human SMMC7721 cells after 72 hrs by MTT assay; assay type: functional, cell-based; conditions: SMMC-7721, 72 h; procedure, shortened: as §1
HCT-116 = assay: Cytotoxicity against human HCT116 cells after 72 hrs by MTT assay; assay type: functional, cell-based; conditions: HCT-116, 72 h; procedure, shortened: as §1
HL-60 = assay: Cytotoxicity against human HL60 cells after 72 hrs by MTT assay; assay type: functional, cell-based; conditions: HL-60, 72 h; procedure, shortened: as §1
L02 = assay: Cytotoxicity against human LO2 cells after 72 hrs by MTT assay; assay type: cell-based; conditions: L02, 72 h; procedure, shortened: as §1
H22 = assay: Antitumor activity against […] H22 cells xenografted in ICR mouse assessed as tumor growth inhibition at 30 mg/kg, iv administered once daily for 21 days measured post last dose relative to control; assay type: functional; conditions: 504 h, read-out: TGI
Mus musculus = assay: Toxicity in ICR mouse xenografted with […] cells assessed as body weight at 30 mg/kg, iv administered once daily for 21 days measured post last dose (reference value: 26 +/- 0.6 g); assay type: organism-based; conditions: in vivo, 504 h
[1] = Induction of NO release assessed as nitrite formation in PBS at 100 uM up to 300 mins by Griess assay
Procedure, shortened: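 Compound at 100 μM was incubated at 37 °C in PBS, pH 7.4, containing 2% DMSO and 5.0 mM L-cysteine, in acellular or HepG2 cell lysates, and sampled over time. Samples were mixed with Griess reagent at 37 °C for 15 min and read at 540 nm. Nitrite was quantified against a sodium nitrite standard curve, in triplicate.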

Row | SMILES | pIC50 (HepG2) | pIC50 (SMMC-7721) | pIC50 (HCT-116) | pIC50 (HL-60) | pIC50 (L02) | inhibition in vivo at 30 mg/kg (H22) | Activity (Mus musculus) | Activity [1]
1 | COc1ccc2cc3[n+](cc2c1OCCO[N+](=O)[O-])CCc1cc2c(cc1-3)OCO2 | 4.60 | – | – | – | – | – | – | –
2 | COc1cc2c(cc1OC)-c1c(Br)c3ccc(OC)c(OCCCCCCCCCCO[N+](=O)[O-])c3c[n+]1CC2 | 5.52 | – | – | – | – | – | – | –
3 | COc1cc2c(cc1OC)-c1cc3ccc(OC)c(OC)c3c[n+]1CC2.[Cl-] [PALMATINE CHLORIDE] | < 4.00 | < 4.00 | < 4.00 | < 4.00 | < 4.00 | 41.6% | 25.5 g | –
4 | COc1ccc2cc3[n+](cc2c1OC)CCc1cc2c(cc1-3)OCO2 [BERBERINE CHLORIDE] | 4.31 | 4.59 | 4.40 | 4.56 | 4.15 | – | – | –
5 | COc1ccc2cc3[n+](cc2c1OCCCCCCCCO[N+](=O)[O-])CCc1cc2c(cc1-3)OCO2 | 5.61 | 5.55 | 5.80 | 5.85 | 4.47 | – | – | Active

— ChEMBL document CHEMBL4024711, “Design, synthesis and biological evaluation of novel nitric oxide-donating protoberberine derivatives as antitumor agents” (Eur J Med Chem, 2017)
